Bioassay records (PubChem)
MEKK3 PB1 HTS = modulators (inhibitors or enhancers) of MEK5 binding to human MEKK3 PB1 domain; bead-based flow cytometry, Alexa488-MEK5 binding to MEKK3; actives lie on both sides; 0 = blocked by unlabeled MEK5, 100 = vehicle; binding response (% of control), % at 10 µM; hit rate 1.4% among 290,000;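 active = binding response more than 3 SD above or below the average of its plate-row segment, actives on both sides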;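 also: Alexa488 bead fluorescence after subtracting the streptavidin-only scavenger bead signal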
Target sequence (Q99759 whole entry, looked up, the tested form may be a part): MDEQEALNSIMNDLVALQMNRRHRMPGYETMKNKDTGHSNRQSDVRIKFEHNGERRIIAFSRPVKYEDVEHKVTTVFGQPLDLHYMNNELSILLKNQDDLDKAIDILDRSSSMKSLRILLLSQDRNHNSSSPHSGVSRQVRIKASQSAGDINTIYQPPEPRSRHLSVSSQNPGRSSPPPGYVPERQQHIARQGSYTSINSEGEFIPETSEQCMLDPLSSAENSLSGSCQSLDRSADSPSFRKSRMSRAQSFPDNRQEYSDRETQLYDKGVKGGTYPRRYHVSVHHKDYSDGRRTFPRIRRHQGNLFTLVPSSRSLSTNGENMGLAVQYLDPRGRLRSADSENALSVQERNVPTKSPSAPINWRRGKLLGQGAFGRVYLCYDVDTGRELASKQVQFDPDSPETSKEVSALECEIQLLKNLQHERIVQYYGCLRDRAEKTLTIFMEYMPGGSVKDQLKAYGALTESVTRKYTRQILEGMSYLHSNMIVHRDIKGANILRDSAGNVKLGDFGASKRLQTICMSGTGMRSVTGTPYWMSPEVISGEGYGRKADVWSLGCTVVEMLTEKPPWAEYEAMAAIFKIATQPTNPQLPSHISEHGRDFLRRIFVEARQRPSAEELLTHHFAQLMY
MEKK2 WT-MEK5 = raises or lowers MEK5 binding to wildtype human MEKK2 PB1 domain; Q9Y2U5; bead flow cytometry, Alexa488-MEK5 binding to MEKK2 WT; actives lie on both sides; binding response (% of control), % at 10 µM; hit rate 1.1% among 290,000; AID 1531; in the data active = binding response below about 67% or above about 130%
ABCB1 block = inhibitors of human ABCB1 transporter, ABCG2 counter-screen. P08183. CCRF-Adr cells, JC-1 efflux, flow cytometry. inhibition, % at 6.6 µM. hit rate 0.067% among 190,000; in the data active = inhibition above about 40%;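 also: 0% = vehicle and 100% = reference inhibitor; higher value means more JC-1 retained so stronger ABCB1 efflux block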
MEKK2mut PB1 HTS = signal of MEK5 binding to mutant human MEKK2 PB1 domain | bead flow cytometry, Alexa488-MEK5 binding to MEKK2 mutant | percent response, % at 10 µM | hit rate 0.35% among 290,000; in the data active = percent response above about 24%, passing the limit was not always enough
ABCG2 block = human ABCG2 inhibition, ABCB1 as counter-screen. Q9UNQ0. IgMXP3 cells, JC-1 efflux, flow cytometry. inhibition, % at 6.6 µM. hit rate 0.1% among 190,000. AID 1325;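 active = inhibition above 80%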;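 also: 0% = DMSO and 100% = nicardipine control wells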
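System: two drug-resistant human cell lines, ABCG2 and ABCB1; controls: nicardipine high and DMSO low controls; times: 10 min exposure at 25 °C with rotation, no wash; detection: flow cytometry of retained JC-1 fluorescence; read-out basis: percent efflux inhibition, scaled nicardipine 100% to DMSO 0%; doses: one concentration, 6.6 µM final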
MEKK2wt confirm = raises or lowers MEK5 binding to wildtype human MEKK2, retest | shares compounds with MEKK3 PB1 HTS | bead flow cytometry, Alexa488-MEK5 binding to MEKK2 WT; actives lie on both sides | binding response (% of control), % at 10 µM | hit rate 2.4% among 5,900 | AID 1892; in the data active = binding response below about 16% or above about 210%; inactive = in between
MEKK2mut-MEK5 = signal of MEK5 binding to mutant human MEKK2, retest. hit rate 2% among 5,900. AID 1893. shares compounds with MEKK3 PB1 HTS. percent response, % at 10 µM. bead flow cytometry, Alexa488-MEK5 binding to MEKK2 mutant; in the data active = percent response mostly above about 71%, no sharp cut-off; inactive = mostly below about 38%;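 also: higher means compound restores mutant binding toward wildtype level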
MEKK3-MEK5 inh = confirmation of inhibitors of MEK5 binding to human MEKK3 | binding response (% of control), % at 10 µM | shares compounds with MEKK3 PB1 HTS | bead flow cytometry, Alexa488-MEK5 binding to MEKK3; hits give low values | hit rate 1.8% among 5,900;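 active = binding response below 72% of control, or above a set upper limit, though filed actives all read lower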;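 also: 100% = DMSO only wells and 0% = binding blocked by excess unlabeled MEK5; lower values mean stronger disruption of MEK5 binding to MEKK3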
The depositor's hits bear a star; . = not tested or not shown; ! = not confirmed by another sample; [ ] = remark or other dose. A selection: hits, their analogues and other compounds. The true share with any hit is near 2.3%.

SMILES | MEKK3 PB1 HTS | MEKK2 WT-MEK5 | ABCB1 block | MEKK2mut PB1 HTS | ABCG2 block | MEKK2wt confirm | MEKK2mut-MEK5 | MEKK3-MEK5 inh
CS(=O)(=O)N1CCN(C(=O)Cc2cccs2)CC1 | 63.0*[inhibitor] | 79.0 | 1.1 | -9.0 | 1.0 | 111.0 | 13.0 | 109.0
COc1ccccc1NC(=O)CNC(=O)c1ccccc1 | 99.0 | 100.0 | -1.1 | 4.0 | 8.7 | . | . | .
O=C(NCCN1C(=O)S/C(=C\c2ccc(OC(F)F)cc2)C1=O)[C@@H]1CCCN1C(=O)c1cccs1 | 131.0* | 104.0 | 1.4 | 0.0 | 8.3 | 108.0 | 11.0 | 104.0
COc1ccc(NS(=O)(=O)c2cccc(C(=O)NC3CCN(Cc4ccccc4)CC3)c2)cc1 | 77.0*[inhibitor] | 110.0 | . | -4.0 | . | 120.0 | 7.0 | 105.0
Cc1cc(C)cc(NS(=O)(=O)c2ccc3c(c2)C(C)(C)C(=O)N3C)c1 | 99.0 | 96.0 | . | -2.0 | . | . | . | .
CCC(CC)c1nnc(NC(=O)C2CC(=O)N(c3ccc4c(c3)OCCO4)C2)s1 (configuration not stated) | 135.0* | 110.0 | 0.2 | 1.0 | 7.0 | 66.0 | -18.0 | 61.0*
Cc1cccc2sc(NC(=O)CN3C(=O)C4CC=CCC4C3=O)nc12 (configuration not stated) | 148.0* | 129.0 | 0.0 | 8.0 | 9.3 | 104.0 | 3.0 | 108.0
O=[N+]([O-])c1ccc(Sc2cccc[n+]2[O-])c2nonc12 | 91.0 | 96.0 | . | -18.0 | . | . | . | .
CCc1ccc(NC(=O)Nc2cc(C(=O)O)ccc2N2CC3CC(C2)c2cccc(=O)n2C3)cc1 (configuration not stated) | 104.0 | 99.0 | . | 4.0 | . | . | . | .
N#C/C(=C\c1ccc(Sc2ccc(Cl)cc2)o1)c1nc2ccccc2[nH]1 | 102.0 | 150.0* | -1.2 | 14.0 | -10.0 | 131.0 | 14.0 | 102.0
Cc1[nH]c2ccccc2c1/C=C(\C#N)C(=O)NCc1ccccc1 | 108.0 | 15.0* | 0.4 | 134.0* | 1.5 | 106.0 | 4.0 | 101.0
O=C(COc1ccc(C2SCCS2)cc1)Nc1ccc(Cl)cc1 | 72.0*[inhibitor] | 79.0 | . | -15.0 | . | 99.0 | -3.0 | 101.0
Cc1cc(Nc2ccc(C)c(Cl)c2)nc(N2CCOCC2)n1 | 130.0* | 123.0 | . | 26.0 | . | 106.0 | -3.0 | 102.0
CN(C)S(=O)(=O)c1ccc(NC(=O)N2CCN(c3cccc(C(F)(F)F)c3)CC2)cc1 | 100.0 | 93.0 | -0.4 | -2.0 | -1.3 | . | . | .
COc1ccccc1NS(=O)(=O)c1cc([N+](=O)[O-])ccc1N/N=C/c1c(C)[nH]c2ccccc12 | 75.0 | . | 8.8 | 67.0* | 7.0 | 97.0 | -1.0 | 91.0
O=C(NCC(O)CO)c1csc(Nc2cccc3ccccc23)n1 (configuration not stated) | 109.0 | 110.0 | . | 5.0 | . | . | . | .
CC1CCN(C(=O)C(C)Sc2nc(-c3ccccc3)cc(C(F)(F)F)n2)CC1 (configuration not stated) | 100.0 | 96.0 | 1.1 | -2.0 | 4.5 | . | . | .
COc1cccc(N(C(=O)c2sc(C)nc2C)C(C(=O)NCC2CCCO2)c2ccccc2)c1 (configuration not stated) | 100.0 | 103.0 | . | 2.0 | . | . | . | .
COc1ccc(OC)c(N(CC(=O)NCCSC2CCCCC2)S(=O)(=O)c2ccccc2)c1 | 96.0 | 100.0 | . | 2.0 | . | . | . | .
Cc1cc(OCCCn2ccnc2)ccc1[N+](=O)[O-] | 103.0 | 104.0 | . | 3.0 | . | . | . | .
Cc1cc(S(=O)(=O)N2CCCC(C)C2)ccc1-n1cnnn1 (configuration not stated) | 101.0 | 96.0 | . | -5.0 | . | . | . | .
CCN(CC)c1ccc(C=N/C(C#N)=C(\N)C#N)cc1 | 1.0*[inhibitor] | . | 0.2 | -10.0 | 0.6 | 83.0 | -9.0 | 85.0
Cc1ccc(C2=N/C(=C/c3cccs3)C(=O)N2Nc2ccccc2)cc1 | 81.0 | 52.0*[inhibitor] | . | -15.0 | . | 55.0 | -18.0 | 91.0
CCc1ccccc1N(C)S(=O)(=O)c1cc(-c2cc(C)no2)ccc1OC | 102.0 | 105.0 | . | 2.0 | . | . | . | .
O=C(Nc1ccccc1F)C1CC1c1ccccc1 (configuration not stated) | 98.0 | 97.0 | 0.2 | -1.0 | 4.3 | . | . | .
SMILES | MEKK3 PB1 HTS | MEKK2 WT-MEK5 | ABCB1 block | MEKK2mut PB1 HTS | ABCG2 block | MEKK2wt confirm | MEKK2mut-MEK5 | MEKK3-MEK5 inh
C#CCOCCOCCOCCNc1nc(N2CCN(C(=O)[C@H](Cc3ccc(O)cc3)n3cc([C@@H](N)CC(C)C)nn3)CC2)nc(N2CCN(C(=O)[C@H](Cc3ccc(O)cc3)n3cc([C@@H](N)CC(C)C)nn3)CC2)n1 | 96.0 | 188.0* | -0.1 | 69.0* | 0.0 | 227.0* | 95.0* | 113.0
CCOC(=O)c1ccc(NC(=S)NC2CCCC2)cc1 | 65.0*[inhibitor] | 95.0 | 0.3 | -1.0 | 8.3 | 99.0 | -2.0 | 99.0
COc1ccc(C(C)=O)cc1CC(=O)Nc1ccc2c(c1)CCC2 | 104.0 | 97.0 | . | -4.0 | . | . | . | .
C=CCn1c(SCC(=O)NC2CCCCC2)nnc1-c1sc(N)nc1C | 3.0*[inhibitor] | 3.0*[inhibitor] | 0.3 | -13.0 | 1.4 | 97.0 | 2.0 | 104.0
COc1cc(/C=C/C(=O)CC(=O)/C=C/c2ccc(O)c(OC)c2)ccc1O | 75.0 | 14.0* | 10.8 | 40.0* | 17.3 | 88.0 | -6.0 | 88.0
NNC(=O)[C@H]1C[C@@H]1c1ccccc1 | 152.0* | 111.0 | -0.1 | 0.0 | -1.2 | 93.0 | -9.0 | 89.0
C=C1CCC[C@]2(C)C[C@H]3OC(=O)C(CNC(C)CCCC(C)C)[C@H]3CC12 (some centres not stated) | 109.0 | 138.0* | . | 17.0 | . | 138.0 | 29.0 | 107.0
C[N+](C)(C)C/C=C1/COCO1 | 117.0 | 120.0 | 0.2 | 27.0* | 2.1 | 111.0 | 13.0 | 108.0
CCCCc1ccc(NC(=O)N[C@@H](CC(C)C)C(=O)O)cc1 | 2.0*[inhibitor] | 112.0 | . | 7.0 | . | 98.0 | -8.0 | 97.0
Cc1nn(CC(=O)NCC(C)c2ccccc2)c(=O)c2cc(-c3ccccc3)nn12 (configuration not stated) | 99.0 | 100.0 | . | 2.0 | . | . | . | .
CCCCN1CNC(=S)N(Cc2ccccc2)C1 | 130.0* | 105.0 | 1.0 | 0.0 | 8.2 | 97.0 | -7.0 | 102.0
CCOc1ccc(C(C)C)cc1S(=O)(=O)n1ccnc1C | 100.0 | 101.0 | 0.4 | -2.0 | 0.3 | . | . | .
Cn1c(SCC(=O)NC2(C#N)CCCCC2)nnc1-c1cccnc1 | 94.0 | 98.0 | . | -1.0 | . | . | . | .
CC1(c2ccccc2)CC(C)(C)N2C(=O)C3(C(C#N)=C(N)Oc4cc(O)ccc43)c3cccc1c32 (configuration not stated) | 101.0 | 88.0 | -0.1 | -4.0 | -0.3 | . | . | .
COc1ccc(CCN(Cc2cc3ccc(C)cc3[nH]c2=O)C(C)=O)cc1OC | 135.0* | 120.0 | . | 30.0 | . | 101.0 | -4.0 | 101.0
Nc1ccc(C23CC4CC(CC(C4)C2)C3)cc1 | 41.0*[inhibitor] | 53.0 | -0.9 | -16.0 | -2.8 | 96.0 | -3.0 | 100.0
CN(C)CC(C)(C)CNC(=S)NCc1ccc2c(c1)OCO2 | 128.0* | 104.0 | -0.2 | 3.0 | -2.0 | 99.0 | 3.0 | 106.0
